Reference: ChEMBL document CHEMBL1142787, “Bicyclic nucleoside inhibitors of Varicella-Zoster virus: the effect of branching in the p-alkylphenyl side chain” (Bioorg Med Chem Lett, 2005)

Columns and labels:
[1] = Effective concentration required to reduce thymidine kinase-Varicella Zoster virus YS/R plaque formation by using DMSO as solvent; type: functional, Human alphaherpesvirus 3
[2] = Effective concentration required to reduce Varicella Zoster virus OKA plaque formation by using DMSO as solvent; type: functional, Human alphaherpesvirus 3
[3] = Minimal cytotoxic concentration required to alter microscopically detectable cell morphology; type: functional
Summary of the method: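 Cell morphology scored by microscopy; compounds dissolved in neat DMSO, then diluted in biological media to stock solutions of ca. 50–200 μM with 1% DMSO; MCC recorded as the minimal concentration that alters microscopically detectable morphology.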

[4] = system: HEL (human embryonic lung fibroblasts); test: Cytotoxic concentration required to inhibit Hel cell growth by using DMSO as solvent

EC50 [1]: 53 µM
EC50 [2]: 1.5 µM
Compound: Nc1nc2c(ncn2COCCO)c(=O)[nH]1 [ACYCLOVIR]
MCC [3]: > 200 µM
CC50 [4]: > 400 µM
